Eleven molecules from ChEMBL document CHEMBL1122425, “Synthesis and some pharmacological properties of [4-threonine,7-sarcosine]oxytocin, a peptide with high oxytocic potency, and of [4-threonine,7-N-methylalanine]oxytocin” (1983) can be followed below.

The structures appear in SMILES notation.

The species entered for test [1] is Rattus norvegicus. Briefly: In vitro for uterotonic activity in the absence of Mg2+ ion by Munsick method. The class given is functional.
The species entered for test [2] is Rattus norvegicus. Briefly: In vitro for uterotonic activity in the presence of Mg2+ ion by Munsick method. The class given is functional. The method, boiled down:
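Isolated uterus bath contains 0.5 mM Mg2+.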

The subject of test [3] is Rattus norvegicus. Briefly: Evaluation of antidiuretic activity against ethanol-anesthetized rats. The class given is functional, Urine. The method, boiled down: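 Rats water-loaded before assay, under ethanol anesthesia.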
For test [4], the species on record is Rattus norvegicus. Briefly: Evaluation of milk ejecting activity. The test is classed as functional.
For test [5], the species on record is Rattus norvegicus. Briefly: Evaluation of vasopressor activity. The test is classed as functional.
Test [6] in a line: Ratio of Oxytocin to Antidiuretic activity. The class given is functional, Urine.
A short description of test [7]: Ratio of Oxytocin to Pressor activity. The test is classed as functional.

On to `CC[C@H](C)[C@@H]1NC(=O)[C@H](Cc2ccc(O)cc2)NC(=O)[C@@H](N)CSSC[C@@H](C(=O)N(C)[C@@H](C)C(=O)N[C@@H](CC(C)C)C(=O)NCC(N)=O)NC(=O)[C@H](CC(N)=O)NC(=O)[C@H]([C@@H](C)O)NC1=O`, for which the Activity in test [1] is 115 U mg-1; in test [2], 219 U mg-1; in test [3] it was 0.047 U mg-1; in test [4], 243 U mg-1; in test [5], below 0.6 U mg-1. The Ratio in test [6] stood at 2450.

As for `CC[C@H](C)[C@@H]1NC(=O)[C@H](Cc2ccc(O)cc2)NC(=O)[C@@H](N)CSSC[C@@H](C(=O)N2CCC[C@H]2C(=O)N[C@@H](CC(C)C)C(=O)NCC(N)=O)NC(=O)[C@H](CC(N)=O)NC(=O)[C@H]([C@@H](C)O)NC1=O`, the Activity is on record as 923 U mg-1 in test [1]; 719 U mg-1 in test [2]; 1.8 U mg-1 in test [3]; 543 U mg-1 in test [4]; 0.43 U mg-1 in test [5]. In test [6], the Ratio is recorded as 510.

As to `CC[C@H](C)[C@@H]1NC(=O)[C@@H](Cc2ccc(O)cc2)NC(=O)[C@H](N)CSSC[C@@H](C(=O)N(C)CC(=O)N[C@@H](CC(C)C)C(=O)NCC(N)=O)NC(=O)[C@H](CC(N)=O)NC(=O)[C@@H]([C@H](C)O)NC1=O`, the Ratio in test [7] was above 2350.

Consider `CC[C@H](C)[C@@H]1NC(=O)[C@H](Cc2ccc(O)cc2)NC(=O)[C@@H](N)CSSC[C@@H](C(=O)N(C)CC(=O)N[C@@H](CC(C)C)C(=O)NCC(N)=O)NC(=O)[C@H](CC(N)=O)NC(=O)[C@H]([C@@H](C)O)NC1=O`, for which the Activity in test [1] was 1173 U mg-1; in test [2], 1561 U mg-1; in test [3] it was 0.037 U mg-1; in test [4] it was 731 U mg-1; in test [5], below 0.5 U mg-1. In addition, the Ratio in test [6] stood at 31700.

For the molecule `CC[C@H](C)[C@@H]1NC(=O)[C@H](Cc2ccc(O)cc2)NC(=O)[C@@H](N)CSSC[C@@H](C(=O)N2CCC[C@H]2C(=O)N[C@@H](CC(C)C)C(=O)NCC(N)=O)NC(=O)[C@H](CC(N)=O)NC(=O)[C@H](CCC(N)=O)NC1=O` [OXYTOCIN], the Activity in test [1] is given as 520 U mg-1; in test [2] it was 486 U mg-1; in test [3], 4 U mg-1; in test [4], 474 U mg-1. Also, the Ratio in test [7] worked out at 120.

As for `CC[C@H](C)[C@@H]1NC(=O)[C@@H](Cc2ccc(O)cc2)NC(=O)[C@H](N)CSSC[C@@H](C(=O)N(C)CC(=O)N[C@@H](CC(C)C)C(=O)NCC(N)=O)NC(=O)[C@H](CC(N)=O)NC(=O)[C@@H](CCC(N)=O)NC1=O`, in test [7], the Ratio is above 1310.

As for `CC[C@H](C)[C@@H]1NC(=O)[C@H](Cc2ccc(O)cc2)NC(=O)[C@@H](N)CSSC[C@@H](C(=O)N(C)CC(=O)N[C@@H](CC(C)C)C(=O)NCC(N)=O)NC(=O)[C@H](CC(N)=O)NC(=O)[C@H](CCC(N)=O)NC1=O`, the Activity is recorded as 459 U mg-1 in test [1]; 609 U mg-1 in test [2]; 0.18 U mg-1 in test [3]; 564 U mg-1 in test [4]; below 0.35 U mg-1 in test [5]. Besides, the Ratio in test [6] is 2550.

As for `CC[C@H](C)[C@@H]1NC(=O)[C@@H](Cc2ccc(O)cc2)NC(=O)[C@H](N)CSSC[C@@H](C(=O)N2CCC[C@@H]2C(=O)N[C@@H](CC(C)C)C(=O)NCC(N)=O)NC(=O)[C@H](CC(N)=O)NC(=O)[C@@H]([C@H](C)O)NC1=O`, the Ratio in test [7] was 2150.

For `CC[C@H](C)[C@@H]1NC(=O)[C@H](Cc2ccc(O)cc2)NC(=O)[C@@H](N)CSSC[C@@H](C(=O)N(C)[C@@H](C)C(=O)N[C@@H](CC(C)C)C(=O)NCC(N)=O)NC(=O)[C@H](CC(N)=O)NC(=O)[C@H](CCC(N)=O)NC1=O`, the Activity was 62 U mg-1 in test [1]; 184 U mg-1 in test [2]; 0.12 U mg-1 in test [3]; 402 U mg-1 in test [4]; below 0.35 U mg-1 in test [5]. The Ratio in test [6] is listed as 516.

As to `CC[C@H](C)[C@@H]1NC(=O)[C@@H](Cc2ccc(O)cc2)NC(=O)[C@H](N)CSSC[C@@H](C(=O)N(C)[C@H](C)C(=O)N[C@@H](CC(C)C)C(=O)NCC(N)=O)NC(=O)[C@H](CC(N)=O)NC(=O)[C@@H](CCC(N)=O)NC1=O`, the Ratio in test [7] is above 177.

Regarding `CC[C@H](C)[C@@H]1NC(=O)[C@@H](Cc2ccc(O)cc2)NC(=O)[C@H](N)CSSC[C@@H](C(=O)N(C)[C@H](C)C(=O)N[C@@H](CC(C)C)C(=O)NCC(N)=O)NC(=O)[C@H](CC(N)=O)NC(=O)[C@@H]([C@H](C)O)NC1=O`, in test [7], the Ratio was above 192.
